Activity calls are given as the source filed them. No cut-off for these calls is given here.
Experiments:
HT-29 [1] = experiment: Induction of apoptosis in human HT-29 cells at 2.5 uM after 24 hrs by PE annexin V and 7-Aminoactinomycin D staining-based flow cytometry; format: functional
Outline: (§1)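 HT29 cells (RPMI, 10% FBS) treated with 1.25, 2.5 or 5 μM, or DMSO control, for 24 h at 37 °C. Cells then harvested, washed twice in cold PBS and resuspended at 1×10^6 cells/ml in binding buffer. Stained with PE annexin V and 7-AAD for 15 min at RT in the dark, then analysed by flow cytometry. 7-AAD-positive cells counted as dead.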

HT-29 [2] = experiment: Induction of apoptosis in human HT-29 cells at 5 uM after 24 hrs by PE annexin V and 7-Aminoactinomycin D staining-based flow cytometry (reference value: 6.8%); format: functional; outline: as §1
HT-29 [3] = experiment: Induction of apoptosis in human HT-29 cells after 24 hrs by PE annexin V and 7-Aminoactinomycin D staining-based flow cytometry; format: functional, cell-based
Outline: (§2)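 HT29 cells were treated with 1.25–5.0 µM compound or DMSO for 24 h at 37°C, harvested by low-speed centrifugation and washed twice in cold PBS. They were resuspended in binding buffer at 1×10^6 cells/ml, stained with PE annexin V and 7-AAD for 15 min at RT in the dark, and quantified by flow cytometry.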

HT-29 [4] = experiment: Induction of apoptosis in human HT-29 cells assessed as increase in caspase 3/7 activation after 24 hrs by fluorescence spectrophotometry relative to control; format: functional; parameters: concentration or dose not given beside the values
Outline: (§3)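 HT29 cells seeded at 1×10^4/well and grown 24 h, then treated 24 h with 1.25–5 µM compound or DMSO. Equal volume of Apo-ONE caspase-3/7 reagent added, shaken 30 s, incubated 2 h at RT. Cleaved-substrate fluorescence read at ex 498/em 521 nm, expressed relative to DMSO cells. Means ± SD, triplicate, one representative experiment.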

HT-29 [5] = experiment: Induction of apoptosis in human HT-29 cells assessed as increase in caspase 3/7 activation after 24 hrs by fluorescence spectrophotometry; format: functional, cell-based; outline: as §3
HT-29 [6] = experiment: Induction of apoptosis in human HT-29 cells assessed as DNA fragmentation at 5 uM after 48 hrs by TUNEL assay; format: functional, cell-based
Outline: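 1×10^5 HT29 cells/well grown 24 h in 10% serum medium, then exposed to 5 µM compound. Fragmented DNA stained with ApopTag Red in situ kit, Hoechst nuclear counterstain. Red TUNEL-positive versus blue total nuclei scored by fluorescence microscopy.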

Bos taurus = species on record: Bos taurus; experiment: Inhibition of bovine brain tubulin polymerization at 10 uM after 1 hrs by fluorescence assay
Outline: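 Compound at 10 µM final, DMSO as control. Fluorescence (ex 360, em 440 nm) read every 10 s for 1 h at 37°C, duplicate wells.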

[7] = biological target: RAC-alpha serine/threonine-protein kinase (Homo sapiens) (UniProt P31749); experiment: Inhibition of AKT phosphorylation in human HT-29 cells assessed as p-AKT level at 1 uM after 24 hrs by Western blotting; format: cell-based
Outline: (§4)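 HT29 cells treated 24 h with 1 or 2 µM compound or no drug. Lysed in HEPES/NaCl/EDTA/NP40 buffer with phosphatase and protease inhibitors. Protein equalized by Bradford, run on 10% gels, semi-dry transfer to nitrocellulose, blocked in 5% milk. Pan-Akt or phospho-Akt rabbit polyclonal primaries overnight at 4°C, HRP secondaries, chemiluminescence. β-actin loading control.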

HT-29 [8] = experiment: Inhibition of AKT expression in human HT-29 cells assessed as total AKT level at 1 uM after 24 hrs by Western blotting; format: functional, cell-based; outline: as §4
HT-29 [9] = experiment: Inhibition of AKT expression in human HT-29 cells assessed as total AKT level at 2 uM after 24 hrs by Western blotting; format: functional, cell-based; outline: as §4
HT-29 [10] = experiment: Cytotoxicity against human HT-29 cells after 48 hrs by MTS assay; format: functional, cell-based; conditions: HT-29, 48 h
Outline: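 HT29 cells maintained in RPMI with 10% FBS. 5×10^3 cells/well were left to adhere 24 h, then exposed 48 h to compound (DMSO stock diluted in DMEM, 0.5–50 µM). MTS absorbance at 490 nm normalized to control. IC50 from sigmoidal variable-slope fit. Triplicates, at least two independent experiments.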

MCF7 = experiment: Cytotoxicity against human MCF7 cells after 48 hrs by MTS assay; format: functional, cell-based; conditions: MCF7, 48 h
Outline: (§5)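 A549, MCF-7 and UACC903 cells grown in DMEM with 10% FBS at 37°C, 5% CO2. 5×10^3 cells/well were left to adhere 24 h, then treated 48 h with compound (DMSO stock diluted in DMEM, 0.5–50 µM). MTS read at 490 nm and normalized to control. Dose-response fitted as sigmoidal, variable slope. Triplicates from at least two independent experiments.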

A549 = experiment: Cytotoxicity against human A549 cells after 48 hrs by MTS assay; format: functional, cell-based; conditions: A549, 48 h; outline: as §5
UACC-903 = experiment: Cytotoxicity against human UACC903 cells after 48 hrs by MTS assay; format: functional, cell-based; conditions: UACC-903, 48 h; outline: as §5
MEF = experiment: Cytotoxicity against mouse MEF cells after 48 hrs by MTS assay; format: cell-based
Outline: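 Mouse embryonic fibroblasts exposed to compound for 48 h; viability then read by MTS colorimetric assay. IC50 derived from the viability data.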

HT-29 [11] = experiment: Induction of apoptosis in human HT-29 cells assessed as viable cells at 1.25 uM after 24 hrs by PE annexin V and 7-Aminoactinomycin D staining-based flow cytometry (reference value: 93.2%); format: functional; conditions: HT-29, 24 h, read-out: Activity; outline: as §2
HT-29 [12] = experiment: Induction of apoptosis in human HT-29 cells assessed as dead cells at 1.25 uM after 24 hrs by PE annexin V and 7-Aminoactinomycin D staining-based flow cytometry (reference value: 1.33%); format: functional; outline: as §1
HT-29 [13] = experiment: Induction of apoptosis in human HT-29 cells assessed as early apoptotic cells at 1.25 uM after 24 hrs by PE annexin V and 7-Aminoactinomycin D staining-based flow cytometry (reference value: 1.37%); format: functional; outline: as §2
HT-29 [14] = experiment: Induction of apoptosis in human HT-29 cells assessed as late apoptosis or necrotic cells at 1.25 uM after 24 hrs by PE annexin V and 7-Aminoactinomycin D staining-based flow cytometry (reference value: 4.1%); format: functional; outline: as §2
HT-29 [15] = experiment: Induction of apoptosis in human HT-29 cells assessed as viable cells at 2.5 uM after 24 hrs by PE annexin V and 7-Aminoactinomycin D staining-based flow cytometry (reference value: 93.2%); format: functional; conditions: HT-29, 24 h, read-out: Activity; outline: as §2
HT-29 [16] = experiment: Induction of apoptosis in human HT-29 cells assessed as dead cells at 2.5 uM after 24 hrs by PE annexin V and 7-Aminoactinomycin D staining-based flow cytometry (reference value: 1.33%); format: functional; outline: as §1
HT-29 [17] = experiment: Induction of apoptosis in human HT-29 cells assessed as early apoptotic cells at 2.5 uM after 24 hrs by PE annexin V and 7-Aminoactinomycin D staining-based flow cytometry (reference value: 1.37%); format: functional; outline: as §2
HT-29 [18] = experiment: Induction of apoptosis in human HT-29 cells assessed as late apoptosis or necrotic cells at 2.5 uM after 24 hrs by PE annexin V and 7-Aminoactinomycin D staining-based flow cytometry (reference value: 4.1%); format: functional; outline: as §2
HT-29 [19] = experiment: Induction of apoptosis in human HT-29 cells assessed as viable cells at 5 uM after 24 hrs by PE annexin V and 7-Aminoactinomycin D staining-based flow cytometry (reference value: 93.2%); format: functional; conditions: HT-29, 24 h, read-out: Activity; outline: as §2
HT-29 [20] = experiment: Induction of apoptosis in human HT-29 cells assessed as dead cells at 5 uM after 24 hrs by PE annexin V and 7-Aminoactinomycin D staining-based flow cytometry (reference value: 1.33%); format: functional; outline: as §1
HT-29 [21] = experiment: Induction of apoptosis in human HT-29 cells assessed as early apoptotic cells at 5 uM after 24 hrs by PE annexin V and 7-Aminoactinomycin D staining-based flow cytometry (reference value: 1.37%); format: functional; outline: as §2
HT-29 [22] = experiment: Induction of apoptosis in human HT-29 cells assessed as late apoptosis or necrotic cells at 5 uM after 24 hrs by PE annexin V and 7-Aminoactinomycin D staining-based flow cytometry (reference value: 4.1%); format: functional; outline: as §2
HT-29 [23] = experiment: Induction of apoptosis in human HT-29 cells at 1.25 uM after 24 hrs by PE annexin V and 7-Aminoactinomycin D staining-based flow cytometry; format: functional; outline: as §1
[24] = biological target: RAC-alpha serine/threonine-protein kinase (Homo sapiens) (UniProt P31749); experiment: Inhibition of AKT phosphorylation in human HT-29 cells assessed as p-AKT level at 2 uM after 24 hrs by Western blotting; format: cell-based; outline: as §4

Sequence of RAC-alpha serine/threonine-protein kinase (Homo sapiens) (P31749 whole entry): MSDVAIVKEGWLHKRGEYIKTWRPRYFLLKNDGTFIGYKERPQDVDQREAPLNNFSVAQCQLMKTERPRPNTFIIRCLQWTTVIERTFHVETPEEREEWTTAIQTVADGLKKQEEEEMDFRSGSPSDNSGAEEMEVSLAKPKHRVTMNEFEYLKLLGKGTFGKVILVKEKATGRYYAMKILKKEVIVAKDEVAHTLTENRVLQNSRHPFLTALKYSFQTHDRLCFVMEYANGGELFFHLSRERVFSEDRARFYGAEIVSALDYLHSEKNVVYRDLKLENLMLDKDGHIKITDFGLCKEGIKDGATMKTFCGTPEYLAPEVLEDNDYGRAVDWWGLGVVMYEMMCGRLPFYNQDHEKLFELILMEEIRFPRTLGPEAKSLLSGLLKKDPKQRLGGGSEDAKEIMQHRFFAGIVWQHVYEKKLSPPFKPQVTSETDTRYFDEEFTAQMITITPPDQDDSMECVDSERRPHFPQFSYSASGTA

SMILES	Activity (HT-29 [1])	Activity (HT-29 [2])	Activity (HT-29 [3])	fold change (FC) (HT-29 [4])	Activity (HT-29 [5])	Activity (HT-29 [6])	inhibition (Bos taurus)	inhibition [7]	inhibition (HT-29 [8])	inhibition (HT-29 [9])	IC50 (HT-29 [10])	IC50 (MCF7)	IC50 (A549)	IC50 (UACC-903)	IC50 (MEF)	viability at 1.25 µM (HT-29 [11])	Activity (HT-29 [12])	Activity (HT-29 [13])	Activity (HT-29 [14])	viability at 2.5 µM (HT-29 [15])	other results
N#CSCc1ccc(CN2C(=O)C(=O)c3cc(Br)cc(Br)c32)cc1	39.46%	66.98%	Dose-dependent effect	16	Dose-dependent effect	Active	71%	inactive	Active	Active	1.14 µM	24.7 µM	2.53 µM	2.23 µM	> 20 µM	88.5%	2.59%	4.42%	4.46%	60.6%	Activity (HT-29 [16]): 7.76%; Activity (HT-29 [17]): 10.6%; Activity (HT-29 [18]): 21.1%; viability at 5 µM (HT-29 [19]): 33.1%; Activity (HT-29 [20]): 11.4%; Activity (HT-29 [21]): 2.68%; Activity (HT-29 [22]): 52.9%; Activity (HT-29 [23]): 11.47%
O=C1C(=O)N(CCCN=C=S)c2c(Br)cc(Br)cc21	21.23%	61.5%	Dose-dependent effect	16	Dose-dependent effect	Active	62%	inactive	inactive	Active	1.56 µM	8.96 µM	2.13 µM	4.37 µM	> 20 µM	91.5%	1.92%	2.83%	3.79%	78.8%	inhibition [24]: Active; Activity (HT-29 [16]): 2.9%; Activity (HT-29 [17]): 6.93%; Activity (HT-29 [18]): 11.4%; viability at 5 µM (HT-29 [19]): 38.5%; Activity (HT-29 [20]): 8.22%; Activity (HT-29 [21]): 4.78%; Activity (HT-29 [22]): 48.5%; Activity (HT-29 [23]): 8.54%

From ChEMBL document CHEMBL1833841, “Synthesis and biological evaluation of a novel class of isatin analogs as dual inhibitors of tubulin polymerization and Akt pathway” (Bioorg Med Chem, 2011)
